Source: PubChem
This is a sample that favours compounds with a hit; in the whole collection about 1.8% have one here.
STAT3 act: STAT3 signaling activation; U3A cells, IL-6 STAT3-luciferase reporter, luminescence; 100% = signal with IL-6 EC80 alone; activation (% of control), % at 5.6 µM; 0.91% of 190,000 active;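 active means activation above the screen-wide mean of compound activation plus 3 SD, cut at about 130% in these data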;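 further: 0% = background luminescence of wells with medium and substrate only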
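Test system: Human STAT1-deficient U3A cells with stable STAT3-luciferase reporter | Also added: Interleukin-6, 33 ng/mL | Timing: Compound pre-incubation 1 h before IL-6, then 6 h stimulation at 37 °C | Technique: Luciferase reporter luminescence | Read-out: Percent of IL-6-only median luminescence | Benchmarks: IL-6-only wells as 100% reference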
C8 TRAIL sens: caspase-8 TRAIL sensitization; AID 624354; 1% of 360,000 active; inhibition (viability loss, TRAIL sensitization), % at 10 µM; NB7+C8 cells + TRAIL, ATPlite viability luminescence;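 active means compounds causing at least 50% loss of cell viability in the single-dose screen, relative to plate controls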
PPC-1+TRAIL kill: PPC-1 cancer cell killing with TRAIL present; PPC-1 cells + TRAIL, ATPLite viability luminescence; cell killing (% activity), % at 4 µM or 5 µM; 0.41% of 220,000 active; AID 1443;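 active means cell killing above 50% in the first pass at 4 µM, then a duplicate retest at 5 µM averaging 50% or more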;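 further: plate controls were cells with TRAIL plus DMSO for no effect and medium-only wells lacking cells for full effect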
STAT3 blocker: reduces IL-6 driven STAT3 reporter signal | U3A cells, IL-6 STAT3-luciferase reporter, luminescence; host cell line lacks STAT1 | inhibition, % at 5.5 µM | 0.89% of 190,000 active;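 active means inhibition above the mean inhibition across all screened compounds plus 3 SD, cut at about 44% in these data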;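 further: 0% = DMSO only wells and 100% = 100 µM nifuroxazide control wells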
STAT1 blocker: inhibitors of IFN-gamma induced STAT1 signaling | NIH 3T3 STAT1-luciferase reporter, luminescence | inhibition, % at 5.5 µM | 0.35% of 200,000 active;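 active means inhibition above a set limit, the mean inhibition across all tested compounds plus 3 SD, cut at about 34% in these data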;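 further: 0% = IFN-gamma with DMSO and 100% = IFN-gamma with 300 µM nifuroxazide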
An asterisk follows results filed as active; · = no result given.

SMILES	STAT3 act	C8 TRAIL sens	PPC-1+TRAIL kill	STAT3 blocker	STAT1 blocker
O=C(O)c1ccc(NC2=C/C(=N/S(=O)(=O)c3cccs3)c3ccccc3C2=O)cc1	·	55*	·	·	·
CCN(C(=S)Nc1cccnc1)c1ccccc1	101	2	-7	1	6
CCc1ccc(S(=O)(=O)/N=C2\C=C(Nc3cccc(C(=O)O)c3)C(=O)c3ccccc32)cc1	·	17	·	·	·
Cc1ccc(O)c(N=NC2=C(O)CC(C)(C)CC2=O)c1	95	63*	47	6	7
CCOc1ccc(-n2c(SCC(N)=O)nc3c([nH]c4ccccc43)c2=O)cc1	134*	51*	18	-37	6
Cc1ccc(C2=NS(=O)(=O)N(C)C(C(=O)NCc3cccs3)=C2)cc1	·	56*	·	·	·
Cc1cccnc1C(NC(=O)C1CCN(CCCc2ccccc2)CC1)c1ccc(Cl)cc1 (stereo not given)	·	10	·	·	·
O=C(OCc1cc(=O)oc2cc(O)ccc12)c1cc(S(=O)(=O)N2CCOCC2)ccc1F	·	68*	·	·	·
COc1cc(C2Nc3ccccc3C(=O)N2c2ccccc2)ccc1O (stereo not given)	133*	15	2	-38	-17
O=C(CCN1C(=O)/C(=C/c2ccccc2)SC1=S)Nc1ccccn1	·	-1	·	·	·
O=C(Nc1ccc(N2CCN(C(=O)c3ccccc3)CC2)cc1)c1ccc([N+](=O)[O-])o1	103	70*	37	1	-83
O/C(=C\c1nc2ccccc2[nH]1)c1cccs1	·	11	·	·	·
CN(C)c1ccc(N=Nc2ccccc2C(=O)OCC(=O)N2CCCC2)cc1	102	48	42	-7	2
CCOc1ccc(C(=O)Nc2ccc3c(c2)OCCO3)cc1	·	55*	·	·	·
CN(C(=O)CN1CCN(c2cc(-c3ccc(-c4ccccc4)cc3)ncn2)CC1)c1ccccc1	·	29	·	·	·
CCCCC(=O)Nc1ccc(C2C(=O)c3ccccc3C2=O)cc1	·	48*	·	·	·
Cc1ccc(NC(=O)c2nc(S(=O)(=O)Cc3ccccc3C)ncc2Cl)cc1C	·	58*	·	·	·
COc1ccc(CNC[C@@H](CCCCN(C)Cc2ccc(OC)cc2)N2C[C@H](c3ccccc3)N(CCc3ccc(Cl)c(Cl)c3)C(=O)C2=O)cc1	·	89*	7	·	7
O=C(O)/C=C/c1ccc2ccccc2n1	97	0	20	7	5
COc1ccc(C=NNC(=O)NN=Cc2ccc(OC)c(OC)c2)cc1OC	·	72*	·	·	·
COC(=O)c1sccc1NC(=O)c1ccc(C)cc1	·	-6	·	·	·
CCOc1ccc(C(=O)N2CCCC2)cc1	104	-10	9	-4	0
O=C1NC[C@H](CCCCN2C[C@H](Cc3ccc(O)cc3)N(CCc3ccc(O)cc3)C(=O)C2=O)N(Cc2ccccc2)C1=O	·	0	·	·	·
Cc1nn(-c2ccccc2)c(C)c1/C=N/NC(=O)c1cc(C23CC4CC(CC(C4)C2)C3)[nH]n1	99	64*	14	10	6
CN1OC[C@@H]2CN[C@H](c3ccc(-c4cc5ccccc5o4)cc3)C[C@@H]21	·	86*	·	·	·
SMILES	STAT3 act	C8 TRAIL sens	PPC-1+TRAIL kill	STAT3 blocker	STAT1 blocker
COc1ccc(NC(=O)c2cccc(N3C(=O)c4ccc(C(=O)Nc5ccc(OC)c(O)c5)cc4C3=O)c2)cc1O	·	58*	·	·	·
Cc1ccccc1C(=O)O/N=C(\N)c1ccccc1	·	92*	·	·	·
COC(=O)CSc1nnc(-c2cccnc2)n1-c1cc(OC)cc(OC)c1	97	-22	10	13	0
Cc1ccc(NC(=O)/C(C#N)=C/c2cn(CC(=O)NCc3ccco3)c3ccccc23)cc1C	113	41	46	-11	3
Clc1cccc(N2CCN(Cc3ccc(Br)o3)CC2)c1	·	-8	·	·	·
O=C(Nc1cccc(C(=O)O)c1)Nc1ccccc1Cl	29	21	13	89*	79*
COc1ccccc1N1C(=O)N(C(C)=O)C2C1Nc1ccccc1N2C (stereo not given)	134*	7	-6	-35	17
Cc1cccc(C(=O)O/N=C(\N)c2ccc(Cl)cc2)c1	·	34	·	·	·
COc1ccc(-c2nc(-c3cccc(C)c3)no2)cc1OC	98	5	-1	6	-46
CCOc1ccc(N=Cc2c(C)[nH]n(-c3nc4ccccc4[nH]3)c2=O)cc1	79	87*	74*	21	19
Cc1nc2nc(C)n(CCN3CCOCC3)c(=O)c2c(-c2cccc([N+](=O)[O-])c2)c1C(=O)CCCCCCCCCCN1CCC(c2ccccc2)(c2ccccc2)CC1	·	92*	·	·	·
c1ccc2[nH]c(-c3ccc4c(c3)OCO4)nc2c1	·	72*	·	·	·
O=C(C#Cc1cccc([N+](=O)[O-])c1)c1ccccc1	95	83*	9	7	10
CCOc1ccc(C(=O)Nc2cccc(C(=O)O)c2)cc1Cl	25	49	26	93*	71*
CCc1ccc(S(=O)(=O)/N=C2\C=C(Nc3ccc(O)cc3)C(=O)c3ccccc32)cc1	·	97*	·	·	·
C=CC(=O)N1C/C(=C/c2ccc(F)cc2)C(=O)/C(=C\c2ccc(F)cc2)C1	·	93*	·	·	·
COc1ccc(C(C(=O)c2ccccc2)c2ccccc2)cc1 (stereo not given)	·	-4	·	·	·
COc1ccc(C(=O)Nn2c(SCC(=O)NCC3CCCO3)nc3ccccc3c2=O)cc1 (stereo not given)	34	46	47	77*	47*
c1ccc(CSc2nnc(-c3cccnc3)o2)cc1	100	6	12	4	-22
NC(c1csc(NC(=O)Nc2ccc(OC(F)(F)F)cc2)n1)C1CCCCC1 (stereo not given)	·	85*	·	·	·
CCOC(=O)c1cc(C#N)c(SCc2ccc(C#N)cc2)nc1C	136*	5	·	-36	-4
Cc1cccc(CN2[C@H](CO)C=CS2(=O)=O)c1	·	-13	·	·	·
Cc1ccc(Nc2c(-c3ccc(N4CCOCC4)cc3)nc3cnccn23)cc1	·	11	11	·	·
